Assay results published in ChEMBL document CHEMBL3585303, “Progress towards small molecule menin-mixed lineage leukemia (MLL) interaction inhibitors with in vivo utility” (Bioorg Med Chem Lett, 2015).

Experiments:
[1] = Intrinsic clearance in human liver microsomes; type: ADME; conditions: read-out: CLH
[2] = Intrinsic clearance in rat liver microsomes; type: ADME; conditions: read-out: CLH
[3] = Unbound fraction in human plasma; type: ADME, cell-free
How it was run: (§1)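 Plasma protein binding was determined in human, rat or mouse plasma and reported as the fraction unbound (fu).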

[4] = Unbound fraction in mouse plasma; type: ADME, cell-free; how it was run: as §1
[5] = Plasma clearance in rat at 0.2 mg/kg, iv; type: ADME, organism-based
How it was run: (§2)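 Rats received a single IV dose of 0.2 mg/kg, given either as a discrete dose or within an IV cassette study. Reported parameters were plasma clearance CLp (mL/min/kg), T1/2, and volume of distribution at steady state Vss (L/kg).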

[6] = Half life in rat at 0.2 mg/kg, iv; type: ADME, organism-based; conditions: in vivo; how it was run: as §2
[7] = Volume of distribution at steady state in rat at 0.2 mg/kg, iv; type: ADME, organism-based; conditions: in vivo, read-out: Vdss; how it was run: as §2
[8] = target: Menin/Histone-lysine N-methyltransferase MLL (Homo sapiens, UniProt O00255); assay: Inhibition of menin-MLL1 interaction (unknown origin) incubated for 1 hr by fluorescein and Texas Red labeled MBM1 based fluorescence polarization assay; type: protein assay
[9] = Unbound fraction in rat plasma; type: ADME, cell-free; how it was run: as §1
MV4-11 = assay: Growth inhibition of human MV4-11 cells; type: functional
[10] = Drug level in rat hepatic S9 fraction treated with compound 10b assessed as compound formation; type: ADME, tissue-based, Liver

Chain of Menin/Histone-lysine N-methyltransferase MLL (O00255 whole entry): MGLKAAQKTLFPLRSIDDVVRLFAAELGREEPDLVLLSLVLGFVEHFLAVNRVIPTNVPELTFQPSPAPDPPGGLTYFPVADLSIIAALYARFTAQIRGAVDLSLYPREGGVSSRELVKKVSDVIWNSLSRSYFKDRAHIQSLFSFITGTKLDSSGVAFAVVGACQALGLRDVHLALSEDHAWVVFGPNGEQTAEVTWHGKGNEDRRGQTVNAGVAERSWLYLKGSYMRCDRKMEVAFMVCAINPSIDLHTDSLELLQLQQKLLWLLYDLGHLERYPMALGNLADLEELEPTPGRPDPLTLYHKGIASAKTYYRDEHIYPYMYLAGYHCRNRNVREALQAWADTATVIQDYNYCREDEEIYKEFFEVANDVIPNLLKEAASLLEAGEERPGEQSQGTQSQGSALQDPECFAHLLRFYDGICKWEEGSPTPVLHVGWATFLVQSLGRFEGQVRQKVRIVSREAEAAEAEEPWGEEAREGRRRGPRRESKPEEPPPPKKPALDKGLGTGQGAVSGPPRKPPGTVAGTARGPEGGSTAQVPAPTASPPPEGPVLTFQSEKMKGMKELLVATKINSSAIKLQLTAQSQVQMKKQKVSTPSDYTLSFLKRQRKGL
Chain of Menin/Histone-lysine N-methyltransferase MLL (Q03164 1-2718 partner limits assumed): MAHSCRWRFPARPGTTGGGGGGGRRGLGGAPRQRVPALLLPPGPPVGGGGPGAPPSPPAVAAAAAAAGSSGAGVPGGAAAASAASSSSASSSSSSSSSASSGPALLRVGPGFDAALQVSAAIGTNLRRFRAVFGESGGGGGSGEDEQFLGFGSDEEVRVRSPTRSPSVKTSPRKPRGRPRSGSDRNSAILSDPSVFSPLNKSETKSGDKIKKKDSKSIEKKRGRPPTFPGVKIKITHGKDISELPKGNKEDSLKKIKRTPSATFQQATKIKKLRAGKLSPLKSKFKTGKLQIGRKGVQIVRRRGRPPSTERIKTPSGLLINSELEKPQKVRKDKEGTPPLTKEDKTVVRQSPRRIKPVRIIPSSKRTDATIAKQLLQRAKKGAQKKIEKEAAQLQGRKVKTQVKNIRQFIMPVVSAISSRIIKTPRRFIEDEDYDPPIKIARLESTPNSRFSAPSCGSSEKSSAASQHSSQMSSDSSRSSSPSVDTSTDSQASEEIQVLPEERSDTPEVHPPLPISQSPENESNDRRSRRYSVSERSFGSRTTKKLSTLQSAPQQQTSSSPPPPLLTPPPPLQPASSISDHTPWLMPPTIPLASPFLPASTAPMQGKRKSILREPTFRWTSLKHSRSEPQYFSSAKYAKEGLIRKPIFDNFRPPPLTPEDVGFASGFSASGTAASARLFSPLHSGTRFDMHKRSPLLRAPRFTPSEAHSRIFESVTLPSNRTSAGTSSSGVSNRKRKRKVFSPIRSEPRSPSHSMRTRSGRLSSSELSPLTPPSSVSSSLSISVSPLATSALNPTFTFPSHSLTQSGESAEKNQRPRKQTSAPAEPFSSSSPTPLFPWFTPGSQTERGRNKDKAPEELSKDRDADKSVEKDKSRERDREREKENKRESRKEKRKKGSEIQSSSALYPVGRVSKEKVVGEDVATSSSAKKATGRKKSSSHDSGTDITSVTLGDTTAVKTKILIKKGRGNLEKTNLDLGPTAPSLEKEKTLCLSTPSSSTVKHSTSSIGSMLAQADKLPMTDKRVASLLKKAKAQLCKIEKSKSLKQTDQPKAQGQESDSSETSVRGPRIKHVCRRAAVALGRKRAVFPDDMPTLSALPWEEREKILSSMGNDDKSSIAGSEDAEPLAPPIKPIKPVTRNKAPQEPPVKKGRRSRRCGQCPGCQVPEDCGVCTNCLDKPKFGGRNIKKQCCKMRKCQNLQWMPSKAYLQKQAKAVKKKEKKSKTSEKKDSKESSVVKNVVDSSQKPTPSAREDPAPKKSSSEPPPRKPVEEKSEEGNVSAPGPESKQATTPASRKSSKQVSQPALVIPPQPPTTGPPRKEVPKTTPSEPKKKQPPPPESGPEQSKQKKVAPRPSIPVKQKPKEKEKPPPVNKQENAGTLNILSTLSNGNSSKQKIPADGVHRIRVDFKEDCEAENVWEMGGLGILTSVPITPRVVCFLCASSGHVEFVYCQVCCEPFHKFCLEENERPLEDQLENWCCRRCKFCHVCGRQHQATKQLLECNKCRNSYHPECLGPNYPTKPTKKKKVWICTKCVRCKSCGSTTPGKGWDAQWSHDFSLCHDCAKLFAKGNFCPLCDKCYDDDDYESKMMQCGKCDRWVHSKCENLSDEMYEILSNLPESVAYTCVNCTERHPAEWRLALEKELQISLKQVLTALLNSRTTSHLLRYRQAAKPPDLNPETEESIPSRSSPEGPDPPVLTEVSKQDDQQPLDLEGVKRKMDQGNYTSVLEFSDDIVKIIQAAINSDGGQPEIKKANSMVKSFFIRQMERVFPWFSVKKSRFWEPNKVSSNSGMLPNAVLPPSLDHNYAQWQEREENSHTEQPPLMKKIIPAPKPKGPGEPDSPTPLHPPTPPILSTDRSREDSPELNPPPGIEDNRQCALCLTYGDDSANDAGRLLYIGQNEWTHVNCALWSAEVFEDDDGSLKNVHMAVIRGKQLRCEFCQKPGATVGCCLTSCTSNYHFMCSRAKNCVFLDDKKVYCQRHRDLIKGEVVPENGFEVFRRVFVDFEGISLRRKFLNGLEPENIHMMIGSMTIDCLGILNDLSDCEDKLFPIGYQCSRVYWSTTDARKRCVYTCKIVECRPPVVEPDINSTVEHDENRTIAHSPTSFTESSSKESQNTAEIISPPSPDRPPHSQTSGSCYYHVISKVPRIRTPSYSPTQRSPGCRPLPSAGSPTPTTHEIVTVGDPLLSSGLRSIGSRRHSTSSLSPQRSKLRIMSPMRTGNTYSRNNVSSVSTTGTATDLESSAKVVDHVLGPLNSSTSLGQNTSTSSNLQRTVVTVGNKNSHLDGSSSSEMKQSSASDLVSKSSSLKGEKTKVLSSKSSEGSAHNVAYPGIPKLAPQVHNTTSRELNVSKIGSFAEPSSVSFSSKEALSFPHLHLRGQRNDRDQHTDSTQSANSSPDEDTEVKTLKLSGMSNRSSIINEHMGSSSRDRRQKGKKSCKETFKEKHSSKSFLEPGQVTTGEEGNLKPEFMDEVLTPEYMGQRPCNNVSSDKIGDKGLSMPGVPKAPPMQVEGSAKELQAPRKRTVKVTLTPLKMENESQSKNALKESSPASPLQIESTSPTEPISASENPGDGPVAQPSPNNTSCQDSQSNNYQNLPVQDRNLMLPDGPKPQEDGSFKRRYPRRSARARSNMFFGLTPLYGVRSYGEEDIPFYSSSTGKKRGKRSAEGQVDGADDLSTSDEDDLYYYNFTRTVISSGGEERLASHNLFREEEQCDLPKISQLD
Chain of Menin/Histone-lysine N-methyltransferase MLL (Q03164 2719-3969 partner limits assumed): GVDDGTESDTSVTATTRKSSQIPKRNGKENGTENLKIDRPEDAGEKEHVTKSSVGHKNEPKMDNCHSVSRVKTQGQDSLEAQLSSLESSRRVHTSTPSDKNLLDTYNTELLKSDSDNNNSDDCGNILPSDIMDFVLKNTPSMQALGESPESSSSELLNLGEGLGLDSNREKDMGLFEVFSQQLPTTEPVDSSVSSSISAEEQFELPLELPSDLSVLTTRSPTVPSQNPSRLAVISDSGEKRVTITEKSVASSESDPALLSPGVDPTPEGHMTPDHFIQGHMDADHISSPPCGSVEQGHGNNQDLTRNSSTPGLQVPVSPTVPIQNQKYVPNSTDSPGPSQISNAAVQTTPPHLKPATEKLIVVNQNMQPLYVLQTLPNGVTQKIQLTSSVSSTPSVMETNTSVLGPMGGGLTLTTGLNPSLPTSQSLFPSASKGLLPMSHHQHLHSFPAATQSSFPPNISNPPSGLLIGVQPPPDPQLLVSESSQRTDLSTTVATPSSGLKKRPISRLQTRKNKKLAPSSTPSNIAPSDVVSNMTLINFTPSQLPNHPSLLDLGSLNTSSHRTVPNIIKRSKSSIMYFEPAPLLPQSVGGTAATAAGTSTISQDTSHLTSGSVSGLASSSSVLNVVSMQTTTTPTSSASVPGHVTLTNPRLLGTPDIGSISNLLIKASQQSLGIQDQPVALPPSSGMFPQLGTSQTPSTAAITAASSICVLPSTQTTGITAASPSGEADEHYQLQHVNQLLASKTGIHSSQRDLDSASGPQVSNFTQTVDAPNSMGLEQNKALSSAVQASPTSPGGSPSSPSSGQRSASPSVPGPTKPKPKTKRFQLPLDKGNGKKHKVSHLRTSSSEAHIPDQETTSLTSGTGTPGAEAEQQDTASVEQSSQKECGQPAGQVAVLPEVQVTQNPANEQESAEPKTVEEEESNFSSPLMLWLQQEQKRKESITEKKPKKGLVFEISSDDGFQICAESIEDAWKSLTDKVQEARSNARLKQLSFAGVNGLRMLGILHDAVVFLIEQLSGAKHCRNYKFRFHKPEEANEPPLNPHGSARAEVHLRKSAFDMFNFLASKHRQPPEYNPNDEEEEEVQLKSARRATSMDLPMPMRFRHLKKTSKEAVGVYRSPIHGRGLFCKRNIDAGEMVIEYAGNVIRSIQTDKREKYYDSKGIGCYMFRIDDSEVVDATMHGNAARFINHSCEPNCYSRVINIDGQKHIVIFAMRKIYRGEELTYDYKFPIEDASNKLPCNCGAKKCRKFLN

| SMILES | CLint scaled [1] [mL/min/kg] | CLint scaled [2] [mL/min/kg] | fraction unbound [3] | fraction unbound [4] | clearance [5] [mL/min/kg] | half-life [6] [h] | Vd [7] [L/kg] | IC50 [8] [µM] | fraction unbound [9] | GI50 (MV4-11) [µM] | Drug metabolism [10] |
| --- | --- | --- | --- | --- | --- | --- | --- | --- | --- | --- | --- |
| N#Cc1ccc(OCCCN2CCC(C(O)(c3ccccc3)C3CCCC3)CC2)cc1 (stereo unspecified) | 124 | 919 | 0.004 | 0.013 | 40 | 1.6 | 2.9 |  |  |  |  |
| N#Cc1ccc(OCCCN2CCC(C(O)(c3nccs3)C3CCCC3)CC2)cc1 (stereo unspecified) | 77.4 | 558 | 0.117 | 0.192 |  |  |  |  |  |  |  |
| N#Cc1ccc(OCCCN2CCC(C(O)(c3cccc(F)c3)c3nccs3)CC2)cc1 (stereo unspecified) | 69 | 273 | 0.04 |  | 32 | 2.8 | 7.2 | 0.46 | 0.108 |  |  |
| NS(=O)(=O)c1ccc(OCCCN2CCC(C(O)(c3cccc(F)c3)c3nccs3)CC2)cc1 (stereo unspecified) | 50 | 206 | 0.17 | 0.166 | 26 | 1.4 | 4.4 |  | 0.322 |  |  |
| CC1(C)CN=C(N2CCN(c3ncnc4sc(CC(F)(F)F)cc34)CC2)S1 |  |  |  |  |  |  |  |  |  | 3 |  |
| O[C@](c1cccc(F)c1)(c1ccccn1)C1CCNCC1 |  |  |  |  |  |  |  |  |  |  | metabolite_detected |
| NS(=O)(=O)c1ccc(OCCCN2CCC(C(O)(c3ccccn3)C3CCCC3)CC2)cc1 (racemic) | 16.2 | 271 | 0.291 | 0.342 | 293 | 0.2 | 4.3 |  |  |  |  |
